Reference: publication PMC12123727 (BMC Cancer, 2025)
Where two headings read alike, the source gives them in different places.

Experiments:
advanced solid tumor = settings: combined with pazopanib, follow-up, cited from earlier work
[1] = Phase 1 safety evaluation; type: in vivo, human; settings: for Dose interruption: due to thrombocytopenia; for tolerability: Chinese patients with r/r B cell NHL, 40-80 mg BID
How it was run: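 3 + 3 escalation of oral test compound, 40, 60 or 80 mg BID 4 h apart, 7 days on and 7 off, after a single dose on D-3. Investigators graded AEs at every visit per CTCAE v5.0. DLT was assessed over cycle 1 and covered grade 4 cytopenias, febrile or bleeding grade ≥3 cytopenias, and grade ≥3 non-hematological toxicity. Safety set: ≥1 dose and ≥1 safety evaluation.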

[2] = test system: r/r B cell NHL or chronic lymphocytic leukemia; settings: cited from earlier work

CN(C)Cc1c(C(=O)NCCOc2ccc(C(=O)NO)cc2)oc2ccccc12 [abexinostat, Abexinostat]
median duration of treatment in exceptional responders (advanced solid tumor; range 39.8–133 +): 44.1 months
time on treatment of one patient with RCC (advanced solid tumor): > 11 years
TEAE: Abnormal ST segment on electrocardiogram ([1]; 40 mg BID (n = 4), Any grade): 0 n (%)
TEAE: Abnormal T-wave on electrocardiogram ([1]; 40 mg BID (n = 4), Any grade): 0 n (%)
TEAE: Anemia ([1]; 40 mg BID (n = 4), Any grade): 1 (25.0) n (%)
TEAE: Any TEAEs ([1]; 40 mg BID (n = 4), Any grade): 4 (100) n (%)
TEAE: Diarrhea ([1]; 40 mg BID (n = 4), Any grade): 0 n (%)
TEAE: Elevated low-density lipoprotein ([1]; 40 mg BID (n = 4), Any grade): 1 (25.0) n (%)
TEAE: Elevated α-hydroxybutyrate dehydrogenase ([1]; 40 mg BID (n = 4), Any grade): 1 (25.0) n (%)
TEAE: Fatigue ([1]; 40 mg BID (n = 4), Any grade): 1 (25.0) n (%)
TEAE: Hypercholesterolemia ([1]; 40 mg BID (n = 4), Any grade): 1 (25.0) n (%)
TEAE: Hyperglycemia ([1]; 40 mg BID (n = 4), Any grade): 1 (25.0) n (%)
TEAE: Hypertriglyceridemia ([1]; 40 mg BID (n = 4), Any grade): 1 (25.0) n (%)
TEAE: Hyperuricemia ([1]; 40 mg BID (n = 4), Any grade): 1 (25.0) n (%)
TEAE: Hypoalbuminemia ([1]; 40 mg BID (n = 4), Any grade): 2 (50.0) n (%)
TEAE: Hypoproteinemia ([1]; 40 mg BID (n = 4), Any grade): 1 (25.0) n (%)
TEAE: Leukopenia ([1]; 40 mg BID (n = 4), Any grade): 0 n (%)
TEAE: Lymphopenia ([1]; 40 mg BID (n = 4), Any grade): 0 n (%)
TEAE: Nausea ([1]; 40 mg BID (n = 4), Any grade): 0 n (%)
TEAE: Neutropenia ([1]; 40 mg BID (n = 4), Any grade): 1 (25.0) n (%)
TEAE: Thrombocytopenia ([1]; 40 mg BID (n = 4), Any grade): 2 (50.0) n (%)
TEAE: Urinary white blood cell positivity ([1]; 40 mg BID (n = 4), Any grade): 1 (25.0) n (%)
TEAE: Any TEAEs ([1]; 40 mg BID (n = 4), ≥ Grade 3): 1 (25.0) n (%)
TEAE: Thrombocytopenia ([1]; 40 mg BID (n = 4), ≥ Grade 3): 1 (25.0) n (%)
Dose interruption ([1]; 40 mg BID group): one patient
TEAE: Abnormal ST segment on electrocardiogram ([1]; 60 mg BID (n = 3), Any grade): 1 (33.3) n (%)
TEAE: Abnormal T-wave on electrocardiogram ([1]; 60 mg BID (n = 3), Any grade): 1 (33.3) n (%)
TEAE: Anemia ([1]; 60 mg BID (n = 3), Any grade): 1 (33.3) n (%)
TEAE: Any TEAEs ([1]; 60 mg BID (n = 3), Any grade): 3 (100) n (%)
TEAE: Diarrhea ([1]; 60 mg BID (n = 3), Any grade): 1 (33.3) n (%)
TEAE: Elevated low-density lipoprotein ([1]; 60 mg BID (n = 3), Any grade): 2 (66.7) n (%)
TEAE: Elevated α-hydroxybutyrate dehydrogenase ([1]; 60 mg BID (n = 3), Any grade): 1 (33.3) n (%)
TEAE: Fatigue ([1]; 60 mg BID (n = 3), Any grade): 1 (33.3) n (%)
TEAE: Hypercholesterolemia ([1]; 60 mg BID (n = 3), Any grade): 1 (33.3) n (%)
TEAE: Hyperglycemia ([1]; 60 mg BID (n = 3), Any grade): 0 n (%)
TEAE: Hypertriglyceridemia ([1]; 60 mg BID (n = 3), Any grade): 2 (66.7) n (%)
TEAE: Hyperuricemia ([1]; 60 mg BID (n = 3), Any grade): 1 (33.3) n (%)
TEAE: Hypoalbuminemia ([1]; 60 mg BID (n = 3), Any grade): 2 (66.7) n (%)
TEAE: Hypoproteinemia ([1]; 60 mg BID (n = 3), Any grade): 2 (66.7) n (%)
TEAE: Leukopenia ([1]; 60 mg BID (n = 3), Any grade): 1 (33.3) n (%)
TEAE: Lymphopenia ([1]; 60 mg BID (n = 3), Any grade): 1 (33.3) n (%)
TEAE: Nausea ([1]; 60 mg BID (n = 3), Any grade): 1 (33.3) n (%)
TEAE: Neutropenia ([1]; 60 mg BID (n = 3), Any grade): 1 (33.3) n (%)
TEAE: Thrombocytopenia ([1]; 60 mg BID (n = 3), Any grade): 2 (66.7) n (%)
TEAE: Urinary white blood cell positivity ([1]; 60 mg BID (n = 3), Any grade): 1 (33.3) n (%)
TEAE: Any TEAEs ([1]; 60 mg BID (n = 3), ≥ Grade 3): 2 (66.7) n (%)
TEAE: Hypertriglyceridemia ([1]; 60 mg BID (n = 3), ≥ Grade 3): 1 (33.3) n (%)
TEAE: Thrombocytopenia ([1]; 60 mg BID (n = 3), ≥ Grade 3): 1 (33.3) n (%)
Dose interruption ([1]; 60 mg BID group): one patient
Dose reduction due to TEAEs ([1]; 60 mg BID group, thrombocytopenia): one patient
TEAE: Abnormal ST segment on electrocardiogram ([1]; 80 mg BID (n = 4), Any grade): 2 (50.0) n (%)
TEAE: Abnormal T-wave on electrocardiogram ([1]; 80 mg BID (n = 4), Any grade): 3 (75.0) n (%)
TEAE: Anemia ([1]; 80 mg BID (n = 4), Any grade): 2 (50.0) n (%)
TEAE: Any TEAEs ([1]; 80 mg BID (n = 4), Any grade): 4 (100) n (%)
TEAE: Diarrhea ([1]; 80 mg BID (n = 4), Any grade): 3 (75.0) n (%)
TEAE: Elevated low-density lipoprotein ([1]; 80 mg BID (n = 4), Any grade): 0 n (%)
TEAE: Elevated α-hydroxybutyrate dehydrogenase ([1]; 80 mg BID (n = 4), Any grade): 1 (25.0) n (%)
TEAE: Fatigue ([1]; 80 mg BID (n = 4), Any grade): 2 (50.0) n (%)
TEAE: Hypercholesterolemia ([1]; 80 mg BID (n = 4), Any grade): 1 (25.0) n (%)
TEAE: Hyperglycemia ([1]; 80 mg BID (n = 4), Any grade): 2 (50.0) n (%)
TEAE: Hypertriglyceridemia ([1]; 80 mg BID (n = 4), Any grade): 3 (75.0) n (%)
TEAE: Hyperuricemia ([1]; 80 mg BID (n = 4), Any grade): 1 (25.0) n (%)
TEAE: Hypoalbuminemia ([1]; 80 mg BID (n = 4), Any grade): 1 (25.0) n (%)
TEAE: Hypoproteinemia ([1]; 80 mg BID (n = 4), Any grade): 2 (50.0) n (%)
TEAE: Leukopenia ([1]; 80 mg BID (n = 4), Any grade): 3 (75.0) n (%)
TEAE: Lymphopenia ([1]; 80 mg BID (n = 4), Any grade): 2 (50.0) n (%)
TEAE: Nausea ([1]; 80 mg BID (n = 4), Any grade): 2 (50.0) n (%)
TEAE: Neutropenia ([1]; 80 mg BID (n = 4), Any grade): 3 (75.0) n (%)
TEAE: Thrombocytopenia ([1]; 80 mg BID (n = 4), Any grade): 1 (25.0) n (%)
TEAE: Urinary white blood cell positivity ([1]; 80 mg BID (n = 4), Any grade): 1 (25.0) n (%)
TEAE: Any TEAEs ([1]; 80 mg BID (n = 4), ≥ Grade 3): 2 (50.0) n (%)
TEAE: Hyperglycemia ([1]; 80 mg BID (n = 4), ≥ Grade 3): 1 (25.0) n (%)
TEAE: Hypertriglyceridemia ([1]; 80 mg BID (n = 4), ≥ Grade 3): 2 (50.0) n (%)
Dose reduction due to TEAEs ([1]; 80 mg BID group, QTc interval prolongation): one patient
recommended phase 2 dose (RP2D) ([1]; 7 days on, 7 days off, oral): 80 mg BID
tolerability [1]: well-tolerated
tolerability ([1]; listed as Abexinostat): favorable tolerability
TEAE: Abnormal ST segment on electrocardiogram ([1]; Total (n = 11), Any grade): 3 (27.3) n (%)
TEAE: Abnormal T-wave on electrocardiogram ([1]; Total (n = 11), Any grade): 4 (36.4) n (%)
TEAE: Anemia ([1]; Total (n = 11), Any grade): 4 (36.4) n (%)
TEAE: Any TEAEs ([1]; Total (n = 11), Any grade): 11 (100) n (%)
TEAE: Diarrhea ([1]; Total (n = 11), Any grade): 4 (36.4) n (%)
TEAE: Elevated low-density lipoprotein ([1]; Total (n = 11), Any grade): 3 (27.3) n (%)
TEAE: Elevated α-hydroxybutyrate dehydrogenase ([1]; Total (n = 11), Any grade): 3 (27.3) n (%)
TEAE: Fatigue ([1]; Total (n = 11), Any grade): 4 (36.4) n (%)
TEAE: Hypercholesterolemia ([1]; Total (n = 11), Any grade): 3 (27.3) n (%)
TEAE: Hyperglycemia ([1]; Total (n = 11), Any grade): 3 (27.3) n (%)
TEAE: Hypertriglyceridemia ([1]; Total (n = 11), Any grade): 6 (54.5) n (%)
TEAE: Hyperuricemia ([1]; Total (n = 11), Any grade): 3 (27.3) n (%)
TEAE: Hypoalbuminemia ([1]; Total (n = 11), Any grade): 5 (45.5) n (%)
TEAE: Hypoproteinemia ([1]; Total (n = 11), Any grade): 5 (45.5) n (%)
TEAE: Leukopenia ([1]; Total (n = 11), Any grade): 4 (36.4) n (%)
TEAE: Lymphopenia ([1]; Total (n = 11), Any grade): 3 (27.3) n (%)
TEAE: Nausea ([1]; Total (n = 11), Any grade): 3 (27.3) n (%)
TEAE: Neutropenia ([1]; Total (n = 11), Any grade): 5 (45.5) n (%)
TEAE: Thrombocytopenia ([1]; Total (n = 11), Any grade): 5 (45.5) n (%)
TEAE: Urinary white blood cell positivity ([1]; Total (n = 11), Any grade): 3 (27.3) n (%)
TEAE: Any TEAEs ([1]; Total (n = 11), ≥ Grade 3): 5 (45.5) n (%)
TEAE: Hyperglycemia ([1]; Total (n = 11), ≥ Grade 3): 1 (9.1) n (%)
TEAE: Hypertriglyceridemia ([1]; Total (n = 11), ≥ Grade 3): 3 (27.3) n (%)
TEAE: Thrombocytopenia ([1]; Total (n = 11), ≥ Grade 3): 2 (18.2) n (%)
dose limiting toxicity (DLT) ([1]; dose escalation 40, 60, 80 mg BID, assessed after cycle 1): No DLT
≥ grade 3 thrombocytopenia ([1]; safety set, all doses, 2/11 (abstract: grade 3)): 18.2%
≥ grade 3 hypertriglyceridemia ([1]; safety set, all doses, 3/11 (abstract: grade 3)): 27.3%
any grade TEAE: abnormal T wave on electrocardiogram ([1]; safety set, all doses, 4/11): 36.4%
any grade TEAE: anemia ([1]; safety set, all doses, 4/11): 36.4%
any grade TEAE: diarrhea ([1]; safety set, all doses, 4/11): 36.4%
any grade TEAE: fatigue ([1]; safety set, all doses, 4/11): 36.4%
any grade TEAE: leukopenia ([1]; safety set, all doses, 4/11): 36.4%
any grade TEAE: hypoalbuminemia ([1]; safety set, all doses, 5/11): 45.5%
any grade TEAE: hypoproteinemia ([1]; safety set, all doses, 5/11): 45.5%
any grade TEAE: neutropenia ([1]; safety set, all doses, 5/11): 45.5%
any grade TEAE: thrombocytopenia ([1]; safety set, all doses, 5/11): 45.5%
any grade TEAE: hypertriglyceridemia ([1]; safety set, all doses, 6/11): 54.5%
grade of most TEAEs ([1]; safety set, n = 11): grade 1 or 2
median OS ([2]; PCYC-0401, DLBCL): 10.2 months
median PFS ([2]; PCYC-0401, DLBCL): 2.8 months
median OS ([2]; PCYC-0401, FL): not reached
median PFS ([2]; PCYC-0401, FL): 10.2 months
ORR ([2]; PCYC-0401, patients with DLBCL, 5/16): 31%
ORR ([2]; PCYC-0401, patients with FL, 9/16): 56%
